Assay results of several laboratories.
Each line is one published result; the experiments were not run side by side.
Target: Bone morphogenetic protein receptor type-1B (BMPR1B, Homo sapiens, UniProt O00238)

| Structure (SMILES) | test | conditions | remaining binding |
| --- | --- | --- | --- |
| CN(c1nccc(-c2cnn3ncccc23)n1)C1CC1 | binding | 1 µM | 76% |
| c1cncc(-c2cccc(Nc3nccc(NC4CCCCC4)n3)c2)c1 | binding, competition with immobilised ligand | 10 µM | 47% |
| N[C@@H]1CCN(c2nccc(-c3cnn4ncccc34)n2)C1 | binding | 1 µM | 94% |
| C[C@@H]1CN(c2cc(-c3nn(C)c4ccc(OC5(C)CC5)cc34)ncn2)C[C@H](C)O1 | cell-free assay, competition with immobilised ligand | 1 µM | 77% |
| COc1cnc(Nc2cccc(S(N)(=O)=O)c2)nc1N1CCN(c2ccccc2)C(=O)C1 | binding, competition with immobilised ligand | 1 µM | 100% |
| COc1ncc2cc3ccccc3nc2c1C#N | cell-free assay, competition with immobilised ligand | 5 µM | 89% |
| CN(CCCC(F)(F)F)c1nccc(-c2cnn3ncccc23)n1 | binding | 1 µM | 93% |
| COc1cnc(Nc2cccc(S(N)(=O)=O)c2)nc1N1CCN(c2ccccc2)CC1 | binding, competition with immobilised ligand | 1 µM | 87% |
| O=C(NCCCN1CCOCC1)c1ccc(Nc2ncc(Cl)c(-c3ccc(Cl)s3)n2)cc1 | binding, competition with immobilised ligand | 1 µM | 56% |
| Nc1ncc2c(n1)-c1c([nH]c3ccc(C#CC4CC4)cc13)CCCC2 | binding, competition with immobilised ligand | 1 µM | 96% |
| CC1CCCN1c1nccc(-c2cnn3ncccc23)n1 (stereo not shown) | binding | 1 µM | 84% |
| CCOC(=O)c1cc2cc(-c3cc(C(=O)NCc4ccc(C(=O)O)cc4)nn3C)ccc2[nH]1 | cell-free assay, competition with immobilised ligand | 0.1 µM | 96% |
| F[C@@H]1CCN(c2nccc(-c3cnn4ncccc34)n2)C1 | binding | 1 µM | 72% |
| Cc1cnc(Nc2ccc(C(=O)N3CCC(N4CCCC4)CC3)cc2)nc1-c1cc2ccccc2s1 | binding, competition with immobilised ligand | 1 µM | 26% |
| O=C1CCc2cc(Nc3cc(OC4CCOCC4)c([N+](=O)[O-])cc3Cl)ccc2N1 | cell-free assay, competition with immobilised ligand | 1 µM | 87% |
| O=C(Nc1c[nH]nc1C(=O)NC1CCNCC1)c1cc(F)cc(F)c1 | binding, competition with immobilised ligand | 1 µM | 84% |
| CNC(=O)Nc1ccc2c(c1)[C@@]1(CC2)OC(=O)N(CC(=O)N(Cc2ccc(F)cc2)[C@@H](C)C(F)(F)F)C1=O | cell-free assay, competition with immobilised ligand | 1 µM | 100% |
| O=C(c1ccc(Nc2ncc(Cl)c(-c3ccc(Cl)s3)n2)cc1)N1CCC(N2CCCC2)CC1 | binding, competition with immobilised ligand | 1 µM | 18% |
| CN([C@@H]1CCc2c(CC(=O)O)c3cc(S(C)(=O)=O)ccc3n2C1)S(=O)(=O)c1ccc(F)cc1 | cell-free assay, competition with immobilised ligand | 1 µM | 100% |
| CN(C)c1nccc(-c2cnc3ncccn23)n1 | binding | 1 µM | 82% |
| CCCCN(CCCC)C(=O)CN1C[C@H](c2cc(OC)c3c(c2)OCO3)[C@@H](C(=O)O)[C@@H]1CC(C)(C)CCC | cell-free assay, competition with immobilised ligand | 1 µM | 59% |
| C[C@@H](c1ccc(-n2cnc3c(N)ncnc32)cc1)N1CCc2nn(C)c(Cc3ccccc3)c2C1=O | binding, competition with immobilised ligand | 0.1 µM | 84% |
